According to ChEMBL document CHEMBL1145909, “Optically active mexiletine analogues as stereoselective blockers of voltage-gated Na(+) channels” (J Med Chem, 2003):

Columns and labels:
[1] = Half-maximal concentration producing a tonic block (blocking sodium channels at resting conditions during infrequent depolarizing pulses) in Rana esculenta muscle; type: functional, tissue-based, Muscle tissue
Procedure, shortened: (§1)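 Three-vaseline-gap voltage clamp on single fibers microdissected from the ventral branch of Rana esculenta semitendinosus. After 10 min equilibration, Na⁺ currents recorded at 10 °C from a holding potential of -100 mV. Compounds diluted daily from stocks in physiological/external solution, DMSO at most 0.2%. IC50 from a nonlinear least-squares fit of concentration-response curves; data as mean ± SEM.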

[2] = test system: Pelophylax lessonae; assay: Relative potency producing phasic block, relative to mexileitine
[3] = test system: Pelophylax lessonae; assay: Ratio of the concentrations of tonic block to that of phasic block; type: functional
[4] = Half-maximal concentration producing a phasic block (cumulative sodium current reduction at 10 HZ stimulation frequency) in Rana esculenta muscle; type: functional, tissue-based, Muscle tissue; procedure, shortened: as §1

Row | Compound | IC50 [1] [µM] | Relative potency [2] | Ratio [3] | IC50 [4] [µM]
1 | Cc1cccc(C)c1OC[C@@H](C)N [(R)-MEXILETINE] | 54 | 1 | 2 | 23
2 | Cc1cccc(C)c1OC[C@H](C)N [(S)-MEXILETINE] | 114 | 1 | 4 | 27
3 | Cc1cccc(C)c1OCC(C)N (stereo unspecified) [MEXILETINE] | 83 | – | 3 | 29
